According to ChEMBL document CHEMBL3860041, “Synthesis, biological evaluation and molecular modeling study of some new methoxylated 2-benzylthio-quinazoline-4(3H)-ones as nonclassical antifolates” (Bioorg Med Chem Lett, 2016):

Legend:
[1] = Growth inhibition of human OVCAR8 cells at 10 uM after 48 hrs by SRB assay relative to control; format: functional; details: OVCAR-8, 48 h, read-out: GI
How it was run: (§1)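 NCI 60-cell-line panel, nine tumor subpanels; compounds tested at a single dose of 10 μM in the primary screen.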

[2] = Growth inhibition of human HT-29 cells at 10 uM after 48 hrs by SRB assay relative to control; format: functional; details: HT-29, 48 h, read-out: GI; how it was run: as §1
[3] = Growth inhibition of human SW620 cells at 10 uM after 48 hrs by SRB assay relative to control; format: functional; details: SW-620, 48 h, read-out: GI
How it was run: (§2)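 Primary screen across the full NCI 60 human tumour cell line panel, which covers nine tumour subpanels. A single dose of 10 μM was applied to each line, and growth was recorded for each cell line.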

Leukemia cell = test: Potency index, ratio of 5-fluorouracil GI50 to compound GI50 for human leukemia cells; format: functional
How it was run: (§3)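 GI50 for each cell line came from NCI panel testing over a 5-log dose range, with 5-fluorouracil tested alongside as the reference drug. The index relates the 5-fluorouracil GI50 to the compound GI50 within each tumour subpanel.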

[4] = Growth inhibition of human SN12C cells at 10 uM after 48 hrs by SRB assay relative to control; format: functional; details: read-out: GI; how it was run: as §2
[5] = Growth inhibition of human OVCAR5 cells at 10 uM after 48 hrs by SRB assay relative to control; format: functional; details: OVCAR-5, 48 h, read-out: GI; how it was run: as §1
[6] = Growth inhibition of human SK-MEL-28 cells at 10 uM after 48 hrs by SRB assay relative to control; format: functional; details: SK-MEL-28, 48 h, read-out: GI; how it was run: as §2
[7] = Growth inhibition of human MDA-MB-231 cells at 10 uM after 48 hrs by SRB assay relative to control; format: functional; details: MDA-MB-231, 48 h, read-out: GI; how it was run: as §1
[8] = Growth inhibition of human IGROV1 cells at 10 uM after 48 hrs by SRB assay relative to control; format: functional; details: IGROV-1, 48 h, read-out: GI; how it was run: as §1
[9] = Growth inhibition of human SKOV3 cells at 10 uM after 48 hrs by SRB assay relative to control; format: functional; details: SK-OV-3, 48 h, read-out: GI; how it was run: as §2
Cancer cell lines [10] = test: Potency index, ratio of 5-fluorouracil GI50 to compound GI50 for human prostate cancer cells; format: functional; how it was run: as §3
[11] = Growth inhibition of human HCT116 cells at 10 uM after 48 hrs by SRB assay relative to control; format: functional; details: HCT-116, 48 h, read-out: GI; how it was run: as §1
[12] = Growth inhibition of human SK-MEL-5 cells at 10 uM after 48 hrs by SRB assay relative to control; format: functional; details: SK-MEL-5, 48 h, read-out: GI; how it was run: as §2
[13] = Growth inhibition of human SF539 cells at 10 uM after 48 hrs by SRB assay relative to control; format: functional; details: SF-539, 48 h, read-out: GI; how it was run: as §1
Cancer cell lines [14] = test: Potency index, ratio of 5-fluorouracil GI50 to compound GI50 for human renal cancer cells; format: functional; how it was run: as §3
[15] = Growth inhibition of human SF268 cells at 10 uM after 48 hrs by SRB assay relative to control; format: functional; details: SF-268, 48 h, read-out: GI; how it was run: as §1
[16] = Growth inhibition of human COLO205 cells at 10 uM after 48 hrs by SRB assay relative to control; format: functional; details: COLO 205, 48 h, read-out: GI; how it was run: as §1
[17] = Growth inhibition of human Hs 578T cells at 10 uM after 48 hrs by SRB assay relative to control; format: functional; details: read-out: GI; how it was run: as §1
Dihydrofolate reductase = molecular target: T1, Dihydrofolate reductase (Bos taurus, UniProt P00376); test: Inhibition of bovine liver DHFR preincubated for 2 mins followed by addition of FH2 as substrate and NADPH
T1 sequence (P00376 whole entry): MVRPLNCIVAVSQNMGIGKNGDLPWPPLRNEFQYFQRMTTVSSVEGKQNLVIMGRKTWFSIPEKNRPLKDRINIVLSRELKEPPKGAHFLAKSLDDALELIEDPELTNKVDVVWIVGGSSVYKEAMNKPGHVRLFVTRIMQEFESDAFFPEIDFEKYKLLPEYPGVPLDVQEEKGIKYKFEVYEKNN

[18] = Growth inhibition of human KM12 cells at 10 uM after 48 hrs by SRB assay relative to control; format: functional; details: KM12, 48 h, read-out: GI; how it was run: as §1
Cancer cell lines [19] = test: Potency index, ratio of 5-fluorouracil GI50 to compound GI50 for human breast cancer cells; format: functional; how it was run: as §3
[20] = Growth inhibition of human BT549 cells at 10 uM after 48 hrs by SRB assay relative to control; format: functional; details: BT-549, 48 h, read-out: GI; how it was run: as §1
[21] = Growth inhibition of human NCI-H522 cells at 10 uM after 48 hrs by SRB assay relative to control; format: functional; details: NCI-H522, 48 h, read-out: GI; how it was run: as §1
[22] = Growth inhibition of human colon cancer cells after 48 hrs by SRB assay; format: functional; details: Cancer cell lines
How it was run: (§4)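 Follow-up NCI panel testing over a 5-log dose range for each cell line. GI50, TGI and LC50 were monitored, with 5-fluorouracil run as the positive control. Values are grouped by tumour subpanel.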

[23] = Growth inhibition of human non-small cell lung cancer cells after 48 hrs by SRB assay; format: functional; details: Cancer cell lines; how it was run: as §4
[24] = Growth inhibition of human SNB75 cells at 10 uM after 48 hrs by SRB assay relative to control; format: functional; details: SNB-75, 48 h, read-out: GI; how it was run: as §2
[25] = Growth inhibition of human prostate cancer cells after 48 hrs by SRB assay; format: functional; details: Cancer cell lines; how it was run: as §4
[26] = Growth inhibition of human NCI/ADR-RES cells at 10 uM after 48 hrs by SRB assay relative to control; format: functional; details: read-out: GI; how it was run: as §1
[27] = Growth inhibition of human K562 cells at 10 uM after 48 hrs by SRB assay relative to control; format: functional; details: K562, 48 h, read-out: GI; how it was run: as §1
[28] = Growth inhibition of human SK-MEL-2 cells at 10 uM after 48 hrs by SRB assay relative to control; format: functional; details: SK-MEL-2, 48 h, read-out: GI; how it was run: as §2
[29] = Growth inhibition of human HCT15 cells at 10 uM after 48 hrs by SRB assay relative to control; format: functional; details: HCT-15, 48 h, read-out: GI; how it was run: as §1
[30] = Growth inhibition of human OVCAR3 cells at 10 uM after 48 hrs by SRB assay relative to control; format: functional; details: OVCAR-3, 48 h, read-out: GI; how it was run: as §1
[31] = Growth inhibition of human OVCAR4 cells at 10 uM after 48 hrs by SRB assay relative to control; format: functional; details: OVCAR-4, 48 h, read-out: GI; how it was run: as §1
[32] = Growth inhibition of human NCI-H23 cells at 10 uM after 48 hrs by SRB assay relative to control; format: functional; details: NCI-H23, 48 h, read-out: GI; how it was run: as §1
[33] = Growth inhibition of human A498 cells at 10 uM after 48 hrs by SRB assay relative to control; format: functional; details: A498, 48 h, read-out: GI; how it was run: as §1

## COc1ccc(-n2c(SCc3cc(OC)c(OC)c(OC)c3)nc3ccc(C)cc3c2=O)cc1
[1]
  inhibition of growth at 10 µM: 15.8%
[2]
  inhibition of growth at 10 µM: 78.1%
[3]
  inhibition of growth at 10 µM: 50.7%
Leukemia cell
  RatioGI50: 2 - 10
[4]
  inhibition of growth at 10 µM: 17.8%
[5]
  inhibition of growth at 10 µM: 19.4%
[6]
  inhibition of growth at 10 µM: 26%
[7]
  inhibition of growth at 10 µM: 40.3%
[8]
  inhibition of growth at 10 µM: 38%
[9]
  inhibition of growth at 10 µM: 26.3%
Cancer cell lines [10]
  RatioGI50: 2 - 10
[11]
  inhibition of growth at 10 µM: 65.1%
[12]
  inhibition of growth at 10 µM: 45.2%
[13]
  inhibition of growth at 10 µM: 22.3%
Cancer cell lines [14]
  RatioGI50: 2 - 10
[15]
  inhibition of growth at 10 µM: 19.4%
[16]
  inhibition of growth at 10 µM: 67.3%
[17]
  inhibition of growth at 10 µM: 22.3%
Dihydrofolate reductase
  IC50: 10 µM
[18]
  inhibition of growth at 10 µM: 64.7%
Cancer cell lines [19]
  RatioGI50: 2 - 10
[20]
  inhibition of growth at 10 µM: 28.6%
[21]
  inhibition of growth at 10 µM: 60.7%
[22]
  GI50: 18.2 µM
  LC50: > 100 µM
  TGI: > 100 µM
[23]
  GI50: 34.5 µM
  LC50 (concentration killing 50% of cells): > 100 µM
  TGI: > 100 µM
[24]
  inhibition of growth at 10 µM: 55.6%
[25]
  GI50: 52.8 µM
  LC50 (concentration killing 50% of cells): > 100 µM
  TGI: > 100 µM
[26]
  inhibition of growth at 10 µM: 54.2%
[27]
  inhibition of growth at 10 µM: 83.1%
[28]
  inhibition of growth at 10 µM: 35.3%
[29]
  inhibition of growth at 10 µM: 66.4%
[30]
  inhibition of growth at 10 µM: 40.1%
[31]
  inhibition of growth at 10 µM: 32.8%
[32]
  inhibition of growth at 10 µM: 30.1%
[33]
  inhibition of growth at 10 µM: 62%
